pIC50: −log10 of the molar value.
Columns and labels:
[1] = tested on: MV4-11; experiment: Induction of apoptosis in human MV4-11 cells assessed as early apoptotic cells at 0.50 uM incubated for 15 mins by Annexin-V/FITC staining based FACS analysis (reference value: 7.28%); format: functional; details: dose 0.5 µM, 0.25 h
Outline: (§1)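 MV4-11 cells were dosed, then washed twice in cold PBS and resuspended in binding buffer at 1×10^6 cells/mL. Cells were stained with FITC-annexin V and propidium iodide for 15 min in the dark, diluted with binding buffer and analysed by flow cytometry within 1 h. Quadrants: LL viable, LR early apoptotic, UR late apoptotic. Duplicate experiments averaged; DMSO control.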

[2] = tested on: MV4-11; experiment: Induction of apoptosis in human MV4-11 cells assessed as early apoptotic cells at 2 uM incubated for 15 mins by Annexin-V/FITC staining based FACS analysis (reference value: 7.28%); format: functional; details: 0.25 h; outline: as §1
[3] = tested on: MV4-11; experiment: Induction of apoptosis in human MV4-11 cells assessed as late apoptotic cells at 1 uM incubated for 15 mins by Annexin-V/FITC staining based FACS analysis (reference value: 4.36%); format: functional; details: 0.25 h; outline: as §1
[4] = tested on: MV4-11; experiment: Induction of apoptosis in human MV4-11 cells assessed as early apoptotic cells at 0.50 uM incubated for 15 mins by Annexin-V/FITC staining based FACS analysis (reference value: 0.70%); format: functional; details: dose 0.5 µM, 0.25 h; outline: as §1
[5] = tested on: MV4-11; experiment: Induction of apoptosis in human MV4-11 cells assessed as early apoptotic cells at 1 uM incubated for 15 mins by Annexin-V/FITC staining based FACS analysis (reference value: 0.70%); format: functional; details: 0.25 h; outline: as §1
[6] = tested on: MV4-11; experiment: Induction of apoptosis in human MV4-11 cells assessed as late apoptotic cells at 2 uM incubated for 15 mins by Annexin-V/FITC staining based FACS analysis (reference value: 4.17%); format: functional; details: 0.25 h; outline: as §1
[7] = tested on: MV4-11; experiment: Induction of apoptosis in human MV4-11 cells assessed as late apoptotic cells at 4 uM incubated for 15 mins by Annexin-V/FITC staining based FACS analysis (reference value: 4.17%); format: functional; details: 0.25 h; outline: as §1
[8] = molecular target: T1, Protein deacetylase HDAC6 (Homo sapiens, UniProt Q9UBN7); experiment: Inhibition of full length human HDAC6 preincubated for 3 hrs
T1 sequence (Q9UBN7 whole entry): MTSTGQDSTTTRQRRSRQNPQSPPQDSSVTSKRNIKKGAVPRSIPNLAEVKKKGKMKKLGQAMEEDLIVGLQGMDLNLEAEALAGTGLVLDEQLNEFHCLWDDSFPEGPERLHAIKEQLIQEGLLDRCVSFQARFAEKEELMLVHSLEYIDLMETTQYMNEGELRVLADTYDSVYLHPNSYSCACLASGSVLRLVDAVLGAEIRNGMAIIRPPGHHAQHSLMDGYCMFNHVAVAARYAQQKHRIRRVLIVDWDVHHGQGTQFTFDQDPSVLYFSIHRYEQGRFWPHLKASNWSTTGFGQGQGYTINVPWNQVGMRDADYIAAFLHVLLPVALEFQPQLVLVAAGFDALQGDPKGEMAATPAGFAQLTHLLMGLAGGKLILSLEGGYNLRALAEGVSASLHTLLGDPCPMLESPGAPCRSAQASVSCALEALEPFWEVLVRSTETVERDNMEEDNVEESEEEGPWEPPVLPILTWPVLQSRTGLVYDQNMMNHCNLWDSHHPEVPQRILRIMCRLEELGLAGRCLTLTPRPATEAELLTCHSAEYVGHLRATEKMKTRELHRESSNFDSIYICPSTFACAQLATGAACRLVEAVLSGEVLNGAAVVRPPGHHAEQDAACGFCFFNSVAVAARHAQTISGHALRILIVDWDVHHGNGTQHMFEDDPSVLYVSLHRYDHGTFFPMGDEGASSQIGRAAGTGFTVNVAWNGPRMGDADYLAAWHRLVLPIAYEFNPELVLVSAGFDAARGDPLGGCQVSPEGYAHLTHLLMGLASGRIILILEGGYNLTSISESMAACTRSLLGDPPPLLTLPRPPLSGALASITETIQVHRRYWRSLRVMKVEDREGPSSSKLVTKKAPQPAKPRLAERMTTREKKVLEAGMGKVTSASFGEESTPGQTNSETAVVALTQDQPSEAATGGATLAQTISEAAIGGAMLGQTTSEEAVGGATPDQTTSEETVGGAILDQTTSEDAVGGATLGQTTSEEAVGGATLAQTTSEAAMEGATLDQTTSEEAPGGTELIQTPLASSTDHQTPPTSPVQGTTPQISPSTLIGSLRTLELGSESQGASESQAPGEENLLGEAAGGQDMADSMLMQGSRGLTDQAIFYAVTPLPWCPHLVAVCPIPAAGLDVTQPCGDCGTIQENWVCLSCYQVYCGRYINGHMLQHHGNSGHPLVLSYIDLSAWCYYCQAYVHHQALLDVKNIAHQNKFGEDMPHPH

| pIC50 [8] | SMILES | Activity [1] [%] | Activity [2] [%] | Activity [3] [%] | Activity [4] [%] | Activity [5] [%] | Activity [6] [%] | Activity [7] [%] |
| --- | --- | --- | --- | --- | --- | --- | --- | --- |
| – | O=C(CCCCCCNC(=O)c1cnc(N(c2ccccc2)c2ccccc2Cl)nc1)NO [CITARINOSTAT] | 10.02 | 27.95 | 9.54 | – | – | – | – |
| 8.70 | O=C(NO)c1ccc(CN(Cc2cccnc2)S(=O)(=O)c2cc(F)c(F)c(F)c2F)cc1 | – | – | – | 1.24 | 1.84 | 15.44 | 19.29 |

— ChEMBL document CHEMBL5042469, “Unique Molecular Interaction with the Histone Deacetylase 6 Catalytic Tunnel: Crystallographic and Biological Characterization of a Model Chemotype” (J Med Chem, 2021)
